Assay results published in ChEMBL document CHEMBL1137382, “Synthesis and structure-activity relationships of carbazole sulfonamides as a novel class of antimitotic agents against solid tumors” (J Med Chem, 2006).
Values belong to the molecule of their own block, whether it stands above or below them. Activity calls are given as the source filed them. The rule behind the calls is not given here.

Tests used:
CEM (human) = assay: Antiproliferative activity against human CEM cells after 72 hrs
DU-145 = assay: Antiproliferative activity against human DU145 cells after 72 hrs; format: functional, cell-based; details: DU-145, 72 h
Summary of the method: (§1)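 Cells grown in RPMI-1640 with 10% heat-inactivated FCS, penicillin and streptomycin, 5% CO2, 37 °C, used in exponential growth. 5 × 10⁴ cells per well exposed to compound at 0–10 µM for 72 h at 37 °C. IC50 (concentration killing 50% of cells versus untreated controls) determined in duplicate by nonlinear regression.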

PC-3 = assay: Antiproliferative activity against human PC3 cells after 72 hrs; format: functional, cell-based; details: PC-3, 72 h
Summary of the method: as §1

[1] = Antiproliferative activity against human DND1 cells after 72 hrs; format: functional, cell-based; details: DND1, 72 h
Summary of the method: as §1

MOLT-3 = assay: Antiproliferative activity against human Molt3 cells after 72 hrs; format: functional, cell-based; details: MOLT-3, 72 h
Summary of the method: as §1

Bel-7402 [2] = assay: Antiproliferative activity against human Bel7402 cells after 72 hrs; format: functional, cell-based; details: Bel-7402, 72 h
Summary of the method: as §1

MCF7 [3] = assay: Antiproliferative activity against human MCF7 cells after 72 hrs; format: functional, cell-based; details: MCF7, 72 h
Summary of the method: as §1

MCF7 [4] = assay: Reduction in tumor volume of human MCF7 cell xenografted in nude mice at 100 mg/kg, ip; format: functional; details: Mus musculus, route intraperitoneal
Summary of the method: (§2)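 Female nude mice carry sc xenografts (MCF-7, 8 × 10⁶ cells, after sc estrogen 0.25 mg/mouse 24 h before; or Bel-7402). At 90–120 mm³, mice were randomised into groups of five. Dosing ip q2d for 5–6 weeks, 100 mg/kg for MCF-7 and 60 mg/kg for Bel-7402, with a solvent control. Tumor volume from caliper width and length, mean of n = 5.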

DMS-79 = assay: Antiproliferative activity against human DMS79 cells after 72 hrs; format: functional, cell-based; details: DMS-79, 72 h
Summary of the method: as §1

[5] = Toxicity ip dosed mouse; format: organism-based; details: in vivo
Bel-7402 [6] = assay: Reduction in tumor volume of human Bel7402 cell xenografted in nude mice at 60 mg/kg, ip; format: functional; details: Mus musculus, Bel-7402, ip, route intraperitoneal
Summary of the method: as §2

MCF7 [7] = assay: Cell cycle arrest in MCF7 cells by accumulation at M phase at 0.22 to 1.1 uM after 24 hrs; format: functional, cell-based; details: Homo sapiens
Summary of the method: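 MCF-7 cells exposed at 0.22 µM for up to 24 h. Cells trypsin/EDTA-harvested (1.5 × 10⁶), PBS-washed, RNase-treated (0.5 µg/µL final, 37 °C, 30 min), fixed in ice-cold 70% ethanol ≥12 h at 4 °C, and stained with propidium iodide (0.1 µg/µL final, 4 °C, 60 min). ≥10⁴ events analysed by flow cytometry. Mitotic arrest also scored on Giemsa-stained cytospins by chromosome spreading.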

MCF7 [8] = assay: Induction of apoptosis in human MCF7 cell line assessed as increase in P-p53 expression upto 48 hrs; format: functional, cell-based
Summary of the method: (§3)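 MCF-7 cells treated at 0.022–2.2 µM, or at 0.22 µM for 0–48 h. Lysed on ice in Tris/NaCl/NP-40/PMSF/aprotinin buffer and protein measured by Bradford. Blots blocked in 5% milk/TBST and probed with monoclonal antibodies to bcl-2, p53, cdc-2 and cyclin B1, then HRP anti-mouse. Signals detected by ECL on film.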

MCF7 [9] = assay: Induction of apoptosis in human MCF7 cell line assessed as increase in cyclin B1 expression upto 48 hrs; format: functional, cell-based
Summary of the method: as §3

MCF7 [10] = assay: Induction of apoptosis in human MCF7 cell line assessed as increase in cdc2 expression upto 48 hrs; format: functional, cell-based
Summary of the method: as §3

SMILES: CCn1c2ccccc2c2cc(NS(=O)(=O)c3ccc(OC)cc3N)ccc21
IC50 (CEM (human)): > 10000 nM

SMILES: CCn1c2ccccc2c2cc(NS(=O)(=O)c3cccc(C#N)c3)ccc21
IC50 (CEM (human)): 1320 nM

IC50 (DU-145): 169 nM | IC50 (PC-3): 90 nM | IC50 (MOLT-3): 67 nM | IC50 (Bel-7402 [2]): 135 nM | IC50 (MCF7 [3]): 67 nM
SMILES: CCn1c2ccccc2c2cc(S(=O)(=O)Nc3cc(OC)c(Cl)cc3OC)ccc21
IC50 [1]: 90 nM | IC50 (CEM (human)): 56 nM

SMILES: CCn1c2ccccc2c2cc(S(=O)(=O)Nc3ccc(OC)c(OC)c3)ccc21
IC50 (CEM (human)): 2440 nM

SMILES: CCn1c2ccccc2c2cc(S(=O)(=O)Nc3ccc(F)cc3)ccc21
IC50 (CEM (human)): 2170 nM

SMILES: CCn1c2ccccc2c2cc(S(=O)(=O)Nc3ccc4c(c3)OCO4)ccc21
IC50 (CEM (human)): 6250 nM

SMILES: CCn1c2ccccc2c2cc(NS(=O)(=O)c3cc(OC)ccc3OC)ccc21
IC50 (CEM (human)): 603 nM

SMILES: CCn1c2ccccc2c2cc(S(=O)(=O)Nc3cc(OC)c(OC)c(OC)c3)ccc21
inhibition in vivo at 100 mg/kg (MCF7 [4]): 75% | IC50 (DU-145): 603 nM | IC50 (PC-3): 201 nM | IC50 [1]: 89 nM | IC50 (DMS-79): 1900 nM | LD50 [5]: > 500 mg/kg | inhibition in vivo at 60 mg/kg (Bel-7402 [6]): 55% | Activity (MCF7 [7]): Active | Activity (MCF7 [8]): Active | Activity (MCF7 [9]): Active | Activity (MCF7 [10]): Active | IC50 (MOLT-3): 20 nM | IC50 (Bel-7402 [2]): 201 nM | IC50 (MCF7 [3]): 89 nM | IC50 (CEM (human)): 56 nM

IC50 (DU-145): 232 nM | IC50 (PC-3): 116 nM | IC50 (MOLT-3): 19 nM | IC50 (Bel-7402 [2]): 116 nM | IC50 (MCF7 [3]): 70 nM
SMILES: COc1cc(NS(=O)(=O)c2ccc3c(c2)c2ccccc2n3C)cc(OC)c1OC
IC50 [1]: 70 nM | IC50 (DMS-79): 2090 nM | IC50 (CEM (human)): 46 nM

SMILES: COc1cc(OC)c(NS(=O)(=O)c2ccc3c(c2)c2ccccc2n3C)c(OC)c1
IC50 (CEM (human)): 70 nM

SMILES: CCn1c2ccccc2c2cc(NS(=O)(=O)c3ccc(OC)cc3)ccc21
IC50 (CEM (human)): > 10000 nM

SMILES: COc1cc(NS(=O)(=O)c2ccc3oc4ccccc4c3c2)cc(OC)c1OC
IC50 (CEM (human)): > 10000 nM

IC50 (DU-145): 144 nM | IC50 (PC-3): 144 nM | IC50 (MOLT-3): 48 nM | IC50 (Bel-7402 [2]): 96 nM | IC50 (MCF7 [3]): 48 nM
SMILES: CCn1c2ccccc2c2cc(S(=O)(=O)Nc3ccc(OC)cc3OC)ccc21
IC50 [1]: 120 nM | IC50 (CEM (human)): 57 nM

SMILES: CCn1c2ccccc2c2cc(S(=O)(=O)Nc3ccc(OC)c(N)c3)ccc21
IC50 (CEM (human)): 2200 nM

SMILES: COc1ccc(/C=C\c2cc(OC)c(OC)c(OC)c2)cc1O [COMBRETASTATIN A4]
IC50 (DU-145): 9.3 nM | IC50 (PC-3): 2.8 nM | IC50 [1]: 2.5 nM | IC50 (DMS-79): 124 nM | IC50 (MOLT-3): 9.3 nM | IC50 (Bel-7402 [2]): 10 nM | IC50 (MCF7 [3]): 12 nM | IC50 (CEM (human)): 1.9 nM

SMILES: COc1cc([C@@H]2c3cc4c(cc3[C@H](O)[C@H]3COC(=O)[C@H]23)OCO4)cc(OC)c1OC [PODOFILOX]
IC50 (DU-145): 52 nM | IC50 (PC-3): 10 nM | IC50 [1]: 12 nM | IC50 (DMS-79): 23 nM | IC50 (MOLT-3): 14 nM | IC50 (Bel-7402 [2]): 9.1 nM | IC50 (MCF7 [3]): 15 nM | IC50 (CEM (human)): 7.2 nM

SMILES: CCn1c2ccccc2c2cc(S(=O)(=O)Nc3ccc(OC)cc3)ccc21
IC50 (CEM (human)): > 10000 nM

SMILES: CCn1c2ccccc2c2cc(S(=O)(=O)Nc3ccc(OC)c(Cl)c3)ccc21
IC50 (CEM (human)): 482 nM

SMILES: CCn1c2ccccc2c2cc(S(=O)(=O)Nc3cc(Cl)c(OC)cc3OC)ccc21
IC50 (CEM (human)): 67 nM

SMILES: CCn1c2ccccc2c2cc(S(=O)(=O)NCc3cc(OC)c(OC)c(OC)c3)ccc21
IC50 (CEM (human)): > 10000 nM

SMILES: COc1cc(NS(=O)(=O)c2ccc3[nH]c4ccccc4c3c2)cc(OC)c1OC
IC50 (CEM (human)): 606 nM

IC50 (DU-145): 365 nM | IC50 (PC-3): 780 nM | IC50 (MOLT-3): 49 nM | IC50 (Bel-7402 [2]): 219 nM | IC50 (MCF7 [3]): 98 nM
SMILES: CCn1c2ccccc2c2cc(S(=O)(=O)Nc3cc(OC)ccc3OC)ccc21
IC50 [1]: 195 nM | IC50 (CEM (human)): 61 nM

SMILES: CCn1c2ccccc2c2cc(S(=O)(=O)Nc3cc(OC)cc(OC)c3)ccc21
IC50 (CEM (human)): 974 nM

SMILES: CCn1c2ccccc2c2cc(S(=O)(=O)Nc3cc(C(F)(F)F)cc(C(F)(F)F)c3)ccc21
IC50 (CEM (human)): > 10000 nM

SMILES: COc1cc(NS(=O)(=O)c2ccc3c(c2)c2ccccc2n3C)c(OC)cc1Cl
IC50 (CEM (human)): 46 nM

SMILES: CCn1c2ccccc2c2cc(NS(=O)(=O)c3cccc(OC)c3)ccc21
IC50 (CEM (human)): 789 nM

SMILES: CCn1c2ccccc2c2cc(NS(=O)(=O)c3ccc(OC)cc3[N+](=O)[O-])ccc21
IC50 (CEM (human)): > 10000 nM

SMILES: CCn1c2ccccc2c2cc(NS(=O)(=O)c3ccc(OC)c(OC)c3)ccc21
IC50 (CEM (human)): 2650 nM
